Laboratory results reported in PMC6136361 (Journal of Enzyme Inhibition and Medicinal Chemistry, 2018).
Where two headings read alike, the source gives them in different places.

Legend:
HCT-116 cells = experiment: Cytotoxicity, Sulforhodamine-B; format: cell-based; conditions: Homo sapiens, HCT-116, 48 h, read-out: IC50 HCT-116
Summary of the method: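 SRB viability: cells seeded at 5 × 10^4–10^5/well and left to attach 24 h. Test compound (DMSO, diluted in saline) at 0.001–100 µM for 48 h, four wells per concentration; vehicle-only controls. Fixed cold 50% TCA 1 h at 4 °C, stained 0.4% SRB in 1% acetic acid 30 min, dye solubilised in 10 mM tris base pH 10.5, OD 564 nm. Survival fraction = OD treated/OD control; IC50 from survival-concentration plot; repeated three times.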

caspase-7 = experiment: ELISA immunoassay of active caspase-7 level in HepG-2 cells; format: cell-based, human; conditions: HepG-2, at IC50, 24 h
caspase-3 = experiment: ELISA immunoassay of active caspase-3 level in HepG-2 cells; format: cell-based, human; conditions: HepG-2, at IC50, 24 h
HepG-2 cells [1] = experiment: Cytotoxicity, Sulforhodamine-B; format: cell-based, human; conditions: Homo sapiens
VEGFR-2 = VEGFR-2 (Homo sapiens, UniProt P35968); experiment: biochemical; format: biochemical
Bax = experiment: ELISA immunoassay of Bax level in HepG-2 cells; format: cell-based, human; conditions: HepG-2, at IC50, 24 h
Bcl-2 = experiment: ELISA immunoassay of Bcl-2 level in HepG-2 cells; format: cell-based, human; conditions: HepG-2, at IC50, 24 h
HepG-2 cells [2] = experiment: FITC-annexin V / PI staining for apoptosis; format: cell-based, human; conditions: HepG-2, at IC50, 24 h
HepG-2 cells [3] = experiment: DNA-flow cytometry cell cycle analysis; format: cell-based, human; conditions: HepG-2, at IC50, 24 h
Summary of the method: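 HepG-2 cells exposed to test compound for 24 h, with an untreated control. Cells washed twice in ice-cold PBS, pelleted, fixed in ice-cold 70% ethanol, treated with 0.1 mg/mL RNase and stained with propidium iodide. DNA content measured by flow cytometry to give cell-cycle phase distribution. Fold change versus control; mean ± SEM, n = 4, one-way ANOVA with Tukey test.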

β-tubulin = β-tubulin (Homo sapiens, UniProt P07437); experiment: β-tubulin polymerization inhibition assay; format: cell-based
p53 = experiment: ELISA immunoassay of p53 level in HepG-2 cells; format: cell-based, human; conditions: HepG-2, at IC50, 24 h

β-tubulin, sequence (P07437 whole entry): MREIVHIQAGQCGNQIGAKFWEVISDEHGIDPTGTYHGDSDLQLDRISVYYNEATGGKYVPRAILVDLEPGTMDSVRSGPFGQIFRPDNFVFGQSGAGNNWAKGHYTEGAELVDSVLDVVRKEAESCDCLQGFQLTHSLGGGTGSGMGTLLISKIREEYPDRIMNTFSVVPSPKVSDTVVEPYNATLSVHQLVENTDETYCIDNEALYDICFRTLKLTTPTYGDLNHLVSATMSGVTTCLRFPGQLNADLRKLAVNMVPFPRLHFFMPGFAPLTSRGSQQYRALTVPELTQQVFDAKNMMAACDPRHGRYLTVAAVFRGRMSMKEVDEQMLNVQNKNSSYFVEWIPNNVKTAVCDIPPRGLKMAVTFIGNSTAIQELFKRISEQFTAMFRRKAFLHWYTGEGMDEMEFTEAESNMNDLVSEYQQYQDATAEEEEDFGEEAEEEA
β-tubulin, sequence (P68363 whole entry partner): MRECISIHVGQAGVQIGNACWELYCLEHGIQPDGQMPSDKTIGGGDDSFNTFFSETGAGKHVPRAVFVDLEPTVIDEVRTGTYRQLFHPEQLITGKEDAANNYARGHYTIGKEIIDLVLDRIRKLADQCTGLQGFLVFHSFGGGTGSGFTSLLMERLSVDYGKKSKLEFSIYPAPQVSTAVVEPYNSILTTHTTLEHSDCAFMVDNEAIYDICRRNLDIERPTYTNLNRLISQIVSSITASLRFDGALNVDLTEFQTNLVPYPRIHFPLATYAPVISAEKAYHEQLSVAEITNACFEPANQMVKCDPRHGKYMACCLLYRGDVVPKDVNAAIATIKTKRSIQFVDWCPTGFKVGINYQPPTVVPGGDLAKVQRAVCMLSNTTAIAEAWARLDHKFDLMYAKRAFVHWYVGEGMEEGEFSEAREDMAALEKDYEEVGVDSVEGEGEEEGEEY
VEGFR-2, sequence (P35968 20-1356): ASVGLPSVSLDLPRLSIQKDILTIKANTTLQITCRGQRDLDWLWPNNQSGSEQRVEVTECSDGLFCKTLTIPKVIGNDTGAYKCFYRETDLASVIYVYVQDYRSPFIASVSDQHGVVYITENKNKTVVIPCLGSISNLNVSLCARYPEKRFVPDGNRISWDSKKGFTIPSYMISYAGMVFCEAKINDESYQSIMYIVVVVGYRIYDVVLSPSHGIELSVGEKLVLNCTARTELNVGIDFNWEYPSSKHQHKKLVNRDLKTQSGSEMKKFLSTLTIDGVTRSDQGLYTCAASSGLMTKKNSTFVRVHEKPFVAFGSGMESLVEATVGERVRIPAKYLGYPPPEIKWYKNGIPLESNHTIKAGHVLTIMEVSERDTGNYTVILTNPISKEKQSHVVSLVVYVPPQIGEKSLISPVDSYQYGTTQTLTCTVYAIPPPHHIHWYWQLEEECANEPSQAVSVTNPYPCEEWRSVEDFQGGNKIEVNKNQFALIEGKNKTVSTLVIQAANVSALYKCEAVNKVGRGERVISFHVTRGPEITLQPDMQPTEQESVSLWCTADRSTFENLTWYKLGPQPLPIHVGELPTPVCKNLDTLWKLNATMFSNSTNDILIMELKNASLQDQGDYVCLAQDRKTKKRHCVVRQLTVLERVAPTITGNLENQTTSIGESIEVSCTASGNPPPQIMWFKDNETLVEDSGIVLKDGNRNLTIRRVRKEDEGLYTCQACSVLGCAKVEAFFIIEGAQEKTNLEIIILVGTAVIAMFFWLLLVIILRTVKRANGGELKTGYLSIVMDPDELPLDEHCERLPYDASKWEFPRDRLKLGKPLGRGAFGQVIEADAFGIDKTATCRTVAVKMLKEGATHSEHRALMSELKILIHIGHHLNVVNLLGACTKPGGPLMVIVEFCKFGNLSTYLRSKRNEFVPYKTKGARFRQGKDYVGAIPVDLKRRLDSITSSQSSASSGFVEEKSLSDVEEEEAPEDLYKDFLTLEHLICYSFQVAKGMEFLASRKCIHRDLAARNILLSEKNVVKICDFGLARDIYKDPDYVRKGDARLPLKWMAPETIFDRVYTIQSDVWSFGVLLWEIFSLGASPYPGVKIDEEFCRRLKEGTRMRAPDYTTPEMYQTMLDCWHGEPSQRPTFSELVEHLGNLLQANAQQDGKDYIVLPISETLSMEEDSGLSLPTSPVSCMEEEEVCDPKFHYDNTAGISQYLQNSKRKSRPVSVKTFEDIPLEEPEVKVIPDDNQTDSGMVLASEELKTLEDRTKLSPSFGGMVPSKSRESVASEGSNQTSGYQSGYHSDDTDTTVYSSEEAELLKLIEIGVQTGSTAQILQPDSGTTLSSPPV

## COc1ccc(NC(=O)c2c(Nc3ccccc3)sc(C(=O)NN=Cc3ccc(OC)c(O)c3)c2NC(C)=O)cc1 [Compound 21, 4-Acetamido-5-[2-(3-hydroxy-4-methoxybenzylidene) hydrazinocarbonyl]-N-(4-methoxyphenyl)-2-phenylaminothiophene-3-carboxamide]
HCT-116 cells
  IC50: 4320 ± 110 nM
caspase-7
  caspase-7 level, fold increase compared to the control: 5.9 fold
caspase-3
  caspase-3 level, fold increase compared to the control: 9.2 fold
HepG-2 cells [1]; HepG2, 48 h, read-out: IC50 HepG-2
  IC50: 2610 ± 120 nM
HepG-2 cells [1]; HepG2, read-out: HepG-2 IC50
  IC50: 2610 nM
VEGFR-2
  IC50: 1290 ± 130 nM
Bax
  Bax level, fold increase compared to the control: 11.8 fold
Bcl-2
  Bcl-2 level, fold decrease compared to the control: 2.5 fold
HepG-2 cells [2]
  early apoptosis fold increase vs control: 6 fold
  late apoptosis fold increase vs control: 21 fold
HepG-2 cells [2]; control 0.34%
  late apoptotic cells percentage (Q2): 7.2%
HepG-2 cells [3]
  G2/M arrest, fold increase compared to the control: ~1.9 fold
HepG-2 cells [3]; control 0.10%
  apoptotic sub-G1 cell population: 6.07%
β-tubulin; at their IC50 values on HepG-2 cells
  %β-TUB polymerization inhibition: 85.95 ± 0.21%
β-tubulin; at their IC50 values, HepG-2 cells
  β-tubulin polymerization inhibition: 86%
p53
  p53 protein level, fold increase compared with the control: ~1.7 fold
